Rpn11 block: inhibitors of human proteasome Rpn11 | O00487 | human 26S proteasome, Ub4-pepOG fluorescence polarization; 20S core pre-blocked with epoxomicin | AID 588493 | inhibition, % at 20 µM | 360,000 tested, 0.59% active;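 active = inhibition at 20 µM, scaled to each plate's controls, above about 33%, limit read from the data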
LMPTP inh: blocks human LMPTP phosphatase. AID 651560. recombinant LMPTP-A, OMFP fluorogenic substrate, fluorescence intensity. 360,000 tested, 0.22% active. inhibition, % at 20 µM. P24666;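 active = compounds that cut the enzyme signal by at least half of the control window in the single-dose screen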;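 also: plate controls were DMSO wells with enzyme plus substrate for no effect and substrate without enzyme for full effect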
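Material: LMPTP-A; amount: 0.625 nM enzyme; doses: single 20 µM dose; times: reaction 50 min, room temperature, dark; technique: fluorescence intensity of OMFP turnover product; benchmarks: no-enzyme and uninhibited controls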
SUMO1 PPI mod: SUMO1-SIM interaction modulation; P63165; SUMO1 binding to a labelled peptide, TR-FRET, 1 h; inhibition, % at 20 µM; 360,000 tested, 0.33% active; AID 602429; in the data active = inhibition above about 37%
Target sequence (P63165 whole entry, looked up): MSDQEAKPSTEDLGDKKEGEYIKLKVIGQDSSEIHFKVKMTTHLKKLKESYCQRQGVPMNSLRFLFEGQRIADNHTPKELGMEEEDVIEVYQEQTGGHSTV
DNMT1 inh: DNMT1 (human) enzyme inhibition; DNMT1 molecular beacon, Hinp1I cleavage, fluorescence; inhibition (reported as % activation of signal), % at 10 µM; 360,000 tested, 0.83% active; in the data active = inhibition above about 50%
Scp-1 inhibitor: inhibitors of human Scp-1 phosphatase | Q9GZU7 | inhibition, % at 20 µM | 340,000 tested, 0.88% active | Recombinant Scp1, phosphopeptide, malachite green phosphate absorbance;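 active = inhibition above about 50% at 20 µM, limit read from the data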;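 also: plate controls were DMSO wells with enzyme for no effect and wells lacking enzyme for full effect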
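Material: truncated SCP-1 phosphatase (76-261aa) / Buffer or medium: 50 mM Tris acetate pH 5.5, 0.005% Tween-20, 10 mM MgCl2 / Compound dosing: one concentration, 20 µM, with 1.0% DMSO / Incubation: 45 min room-temperature reaction, 5 min colour, 30 min stabiliser / Detection: colorimetric free-phosphate detection, absorbance 630 nm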
STEP block: blocks human striatal-enriched tyrosine phosphatase; P54829; recombinant STEP, OMFP fluorogenic substrate, fluorescence; inhibition, % at 20 µM; 360,000 tested, 0.25% active;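 active = inhibition at 20 µM, scaled per plate between control wells, above about 37%, limit read from the data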;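 also: 0% = DMSO with enzyme and substrate and 100% = substrate only without enzyme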
Target sequence (P54829 whole entry, looked up): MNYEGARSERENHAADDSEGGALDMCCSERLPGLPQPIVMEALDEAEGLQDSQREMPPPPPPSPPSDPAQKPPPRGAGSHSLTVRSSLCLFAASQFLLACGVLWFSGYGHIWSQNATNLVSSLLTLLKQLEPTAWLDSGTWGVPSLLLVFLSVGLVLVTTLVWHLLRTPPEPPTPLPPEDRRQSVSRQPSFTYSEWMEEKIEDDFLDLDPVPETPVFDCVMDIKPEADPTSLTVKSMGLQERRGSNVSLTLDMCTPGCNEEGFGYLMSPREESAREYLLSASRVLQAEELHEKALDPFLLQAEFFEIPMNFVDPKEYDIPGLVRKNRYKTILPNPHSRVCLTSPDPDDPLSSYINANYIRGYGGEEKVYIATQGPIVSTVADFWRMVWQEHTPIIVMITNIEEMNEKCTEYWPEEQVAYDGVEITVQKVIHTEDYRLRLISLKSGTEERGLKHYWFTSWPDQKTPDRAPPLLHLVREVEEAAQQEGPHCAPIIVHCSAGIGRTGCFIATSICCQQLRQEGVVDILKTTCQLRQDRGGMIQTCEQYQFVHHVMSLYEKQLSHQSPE
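Assay system: isolated STEP enzyme. Buffer or medium: pH 6.0 Bis-Tris with DTT and Tween 20. Also added: fluorogenic phosphatase substrate OMFP at 25 µM final. Dosing: 20 µM, 1% DMSO. Timing: 20 min reaction, room temperature, in the dark. Measured by: fluorescence intensity, excitation 480 nm, emission 540 nm. Evaluation: normalized % inhibition.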
Rpn11 confirm: confirmation of human proteasome Rpn11 inhibitors. purified human 26S proteasome, Ub4-pepOG fluorescence polarization; proteasome pretreated with epoxomicin. inhibition, % at 20 µM. 1,900 tested, 29% active. shares compounds with Rpn11 block
MMP-2 inh: counter-screen for RPN11 inhibitors: inhibition of human MMP-2 | shares compounds with Rpn11 block | recombinant MMP-2, FRET peptide cleavage fluorescence | inhibition, % at 20 µM | 1,900 tested, 4% active | AID 602330;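 also: human MMP-2 activated beforehand with APMA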
Thrombin FP: counter-screen for RPN11 inhibitors: inhibition of bovine thrombin; inhibition, % at 20 µM; shares compounds with Rpn11 block; bovine thrombin cleavage of Ub4-pepOG, fluorescence polarization; 1,900 tested, 13% active;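 active = mean inhibition at least 40% at 20 µM, or signal 3 deviations below plate average, so some actives read negative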;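 also: plate controls were thrombin with DMSO for no effect and buffer wells lacking thrombin for full effect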
The depositor's hits bear a star; . = no result given; + = active, no number. In the library only some 2.3% were active in any assay of this set; here they are far more common. Rule as the data show it, unless noted: active = inhibition above about 40%; inactive = the rest.

SMILES | Rpn11 block | LMPTP inh | SUMO1 PPI mod | DNMT1 inh | Scp-1 inhibitor | STEP block | Rpn11 confirm | MMP-2 inh | Thrombin FP
COc1ccc(Cc2nc3ccc(C(=O)N(C)CCn4ccnc4)cc3o2)cc1OC | -6 | -1 | -10 | -2 | -10 | -5 | . | . | .
COc1ccc(C2CC(=O)C(C=NCCN3CCN(C(=S)Nc4ccccc4)CC3)=C(O)C2)cc1OC (stereo unspecified) | -2 | -2 | 1 | -1 | -4 | 2 | . | . | .
Cc1ccccc1S(=O)Cc1ccc(C(=O)NCCN2CCOCC2)o1 (stereo unspecified) | -6 | -3 | 5 | 2 | -6 | -1 | . | . | .
O=C(Nc1ccc(-n2cnnn2)cc1)c1cn2ccccc2n1 | 87* | 6 | 19 | 0 | 6 | 3 | 36 | -112 | -15
O=C1C(C=Nc2ccccc2O)=C(O)c2ccccc21 | -10 | 1 | -11 | -2 | -11 | 2 | . | . | .
Clc1ccc(C2Nc3ccccc3-n3cccc32)cc1 (stereo unspecified) | 54* | 0 | 5 | 1 | 4 | -1 | 13 | 9 | -9
CC(=O)C1=C(O)C2(C)c3c(O)c(C)c(O)c(C(C)=O)c3OC2CC1=O (stereo unspecified) | 54* | -1 | 6 | -14 | . | 0 | 69* | 12 | 91*
COc1ccc(Nc2nc3ccc(C)cc3cc2C#N)c(OC)c1 | 42* | 4 | 2 | -11 | -5 | -1 | -12 | -15 | -13
O=C(CSc1nnc2c(n1)[nH]c1ccc(F)cc12)NC1CC1 | -4 | 0 | -10 | 1 | -1 | 0 | . | . | .
CCN(C(=O)COC(=O)/C(C#N)=C/c1ccc(OC)cc1)C1CCS(=O)(=O)C1 (stereo unspecified) | 9 | 0 | -34 | 0 | -4 | 0 | . | . | .
OC(COCC1COc2ccccc2O1)CN1CCN(c2ccccc2)CC1 (stereo unspecified) | -8 | -1 | -1 | -1 | 3 | -1 | . | . | .
Cc1onc(-c2ccccc2)c1C(=O)Nc1ccc(S(=O)(=O)NC(C)(C)C)cc1 | -10 | 0 | 4 | 1 | -7 | 2 | . | . | .
Cc1ccc(Oc2cc([N+](=O)[O-])cc3c2C(=O)Nc2ccccc2O3)cc1 | 49* | 1 | 3 | -5 | 27 | 4 | 51* | -18 | 63*
CCOC(=O)c1nc2cc3n(c(CC(C)C)c-2c1C)CC(C)=C3C | 56* | 2 | -8 | -4 | -1 | -1 | 18 | 6 | 14
CCCCc1ccc(NC(=O)CC(C)=O)cc1 | 59* | -1 | 1 | 4 | -10 | 0 | -14 | 24 | -20
O=[N+]([O-])c1ccc(/C=N/N=C/c2ccc([N+](=O)[O-])o2)o1 | -21 | 0 | 3 | 15 | 16 | 1 | . | . | .
O=C(Nc1ccc(NC(=O)c2ccco2)cc1)c1ccco1 | 2 | 0 | 2 | 1 | -6 | -1 | . | . | .
CC1=Nc2ccc(C)cc2/C1=C/c1c(N)n2nc(CC(=O)N3CCOCC3)sc2nc1=O | 34 | 0 | -3 | 0 | -9 | 0 | . | . | .
Cc1nc2ccccn2c1-c1csc(NCc2ccco2)n1 | 103* | 4 | -1 | -10 | -5 | -4 | -10 | 34 | -20
COc1cccc(OC)c1C(=O)NCCN1CCN(C(=O)c2c(OC)cccc2OC)CC1 | 134* | -3 | -1 | -10 | -10 | -3 | -2 | -14 | -17
Cc1c(Cl)cnn1CC(=O)NC1C(=O)N2C(C(=O)O)=C(CSc3nnnn3C)CSC12 (stereo unspecified) | -3 | 0 | 6 | 12 | 47 | 8 | . | . | .
O=C1N/C(=C/c2ccc(N3CCOCC3)o2)C(=O)N1c1ccccc1 | 59* | -2 | -13 | -2 | 5 | -1 | 166* | 20 | 166*
NS(=O)(=O)c1ccc2nc(NC(=O)Nc3ccc(F)cc3)sc2c1 | 67* | 0 | 2 | -8 | -5 | -4 | 33 | 1 | 23
Cc1ccc(/C=C/S(=O)(=O)NCCC(=O)NCc2ccccc2F)cc1 | 9 | -1 | 3 | -2 | -10 | -2 | . | . | .
COC(=O)C1=C(C)N(Cc2ccccc2)C(=NCCCCO)N[C@H]1CCc1ccccc1 | -6 | -1 | 1 | -3 | 15 | -1 | . | . | .
SMILES | Rpn11 block | LMPTP inh | SUMO1 PPI mod | DNMT1 inh | Scp-1 inhibitor | STEP block | Rpn11 confirm | MMP-2 inh | Thrombin FP
C[C@H](NC(=O)N1CCC(Cc2ccccc2)CC1)C(=O)O | 3 | -2 | 9 | -1 | -6 | -2 | . | . | .
Cc1ccc(-n2nc3c(N4CCC(C(=O)NCCc5ccccc5C)CC4)nnc(C)c3c2C)cc1 | 22 | 18 | -29 | -3 | 20 | 3 | . | . | .
N#C/C(=C\c1ccc(Cl)cc1)C(=O)Nc1cccnc1 | 91* | 0 | -6 | -2 | -1 | -2 | -8 | -34 | -7
COc1ccccc1NC(=O)C1=C(C)Nc2ncnn2C1c1cccs1 (stereo unspecified) | 78* | 0 | 2 | 6 | 4 | 2 | -11 | -6 | -12
O=C(CN1C(=O)c2ccccc2S1(=O)=O)NCCSc1ccccc1 | 41* | -1 | 1 | 1 | -4 | -2 | -7 | -26 | -19
Cn1c(=O)[nH]c(=O)c2cc(C(=O)c3cc(F)ccc3O)cnc21 | 68* | -1 | -16 | -1 | -12 | 3 | 18 | -22 | 25
O=C(CCC(=O)Nc1ccccc1Cl)NNC(=O)c1ccco1 | 48* | 1 | -1 | -2 | 10 | 12 | -4 | 1 | -13
COc1ccc(N2CCN(CCNC(=O)c3ccc4c(c3)[nH]c(=S)n3c5ccccc5nc43)CC2)cc1 | 5 | 3 | 4 | 18 | -12 | -5 | . | . | .
Cc1onc(-c2ccccc2)c1C(=O)Nc1nc2c(s1)C(=O)CC(C)(C)C2 | 117* | 0 | -4 | -3 | -7 | 1 | 2 | -2 | -16
COc1cc(/C=C2/SC(=S)N(c3c(C)n(C)n(-c4ccccc4)c3=O)C2=O)ccc1O | 100* | 1 | -33 | -4 | -9 | 2 | 63* | -10 | 43*
CCc1cc(=O)oc2cc3occ(-c4ccc(OC)c(F)c4)c3cc12 | 36 | 44 | 0 | 34 | -3 | 5 | . | . | .

From PubChem BioAssay
